# Experimental data from ChEMBL document CHEMBL1132153, “Antitumor agents. 196. Substituted 2-thienyl-1,8-naphthyridin-4-ones: their synthesis, cytotoxicity, and inhibition of tubulin polymerization” (J Med Chem, 1999).
# Tests used:
# MCF7 = test: In vitro cytotoxicity against MCF-7 human breast cancer cells; assay type: functional; settings: read-out: ED50 (the source's name)
# Procedure, shortened: (§1)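 Panel of human tumor lines: KB nasopharyngeal epidermoid, A-549 lung, HCT-8 ileocecal, CAKI-1 renal, MCF-7 breast, SKMEL-2 melanoma. Growth measured by SRB assay and compared with untreated cells.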
# KB [1] = test: In vitro cytotoxicity against KB human epidermoid carcinoma of the nasopharynx; assay type: functional; settings: read-out: ED50 (the source's name); procedure, shortened: as §1
# KB [2] = test: In vitro cytotoxicity against KB-Vin cancer cell line.; assay type: functional; settings: Homo sapiens, read-out: ED50 (the source's name)
# A549 = test: In vitro cytotoxicity against A-549 human lung cancer cells; assay type: functional; settings: read-out: ED50 (the source's name); procedure, shortened: as §1
# SK-MEL-2 [3] = test: In vitro cytotoxicity against SKMEL-2 human melanoma cancer cells; assay type: functional; settings: read-out: ED50 (the source's name); procedure, shortened: as §1
# HCT-8 = test: In vitro cytotoxicity against HCT-8 human ileocecal cancer cells; assay type: functional; settings: read-out: ED50 (the source's name); procedure, shortened: as §1
# Tubulin [4] = target: T1, Tubulin (Bos taurus, UniProt Q6B856+Q862L2+Q862F3); test: Concentration inhibiting tubulin polymerization (ITP); assay type: functional
# Tubulin (Bos taurus) [5] = target: T2, Tubulin (Bos taurus) (UniProt Q6B856+Q862L2+Q862F3); test: Concentration inhibiting [3H]colchicine binding to tubulin, at a concentration of 5 uM; assay type: protein assay
# Procedure, shortened: (§2)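 Inhibition of [³H]colchicine binding to electrophoretically homogeneous bovine brain tubulin (1 µM). [³H]colchicine and inhibitor each at 5 µM. Result given as % inhibition.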
# SK-MEL-5 = test: In vitro growth inhibition of SK-MEL-5 melanoma cell line.; assay type: functional; settings: Homo sapiens
# HL-60 [6] = test: In vitro growth inhibition of HL-60 (TB) leukemia cell line.; assay type: functional; settings: Homo sapiens
# Procedure, shortened: (§3)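 Human leukemia HL-60(TB) cells exposed to compound in vitro. The read-out is log GI50 in molar units, defined as the log concentration that reduced cell growth to 50% of the level in untreated controls.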
# MDA-MB-435 = test: In vitro growth inhibition of MDA-MB-435 breast cancer cell line.; assay type: functional; settings: Homo sapiens
# NCI-H23 = test: In vitro growth inhibition of NCI-H23 non small cell lung cancer cell line.; assay type: functional; settings: Homo sapiens
# SW-620 = test: In vitro growth inhibition of SW-620 colon cancer cell line.; assay type: functional; settings: Homo sapiens
# OVCAR-3 = test: In vitro growth inhibition of OVCAR-3 ovarian cancer cell line.; assay type: functional; settings: Homo sapiens
# MDA-N = test: In vitro growth inhibition of MDA-N breast cancer cell line.; assay type: functional; settings: Homo sapiens
# RXF 393 = test: In vitro growth inhibition of RXF-393 renal cancer cell line.; assay type: functional; settings: Homo sapiens
# CAKI-1 = test: In vitro cytotoxicity against CAKI-1 human renal cancer cells; assay type: functional; settings: read-out: ED50 (the source's name); procedure, shortened: as §1
# Tubulin (Bos taurus) [7] = target: T2, Tubulin (Bos taurus); test: Concentration inhibiting [3H]-colchicine binding to tubulin; assay type: protein assay; settings: concentration not given here; procedure, shortened: as §2
# Tubulin [8] = target: T1, Tubulin; test: Inhibition of tubulin polymerization (ITP); assay type: functional
# Procedure, shortened: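 Polymerization of electrophoretically homogeneous bovine brain tubulin at 12 µM, run with a range of inhibitor concentrations. IC50 is the concentration inhibiting polymerization by 50%, reported ± SD.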
# U-251 = test: In vitro growth inhibition of U251 CNS cancer cell line.; assay type: functional; settings: Homo sapiens
# PC-3 = test: In vitro growth inhibition of PC-3 prostate cancer cell line.; assay type: functional; settings: Homo sapiens
# KB [9] = test: In vitro cytotoxicity against KB-Vin cancer cell line; assay type: functional; settings: Homo sapiens, read-out: ED50 (the source's name)
# HL-60 [10] = test: In vitro growth inhibition of HL-60 (TB) leukemia cell line; assay type: functional; settings: Homo sapiens; procedure, shortened: as §3
# SK-MEL-2 [11] = test: In vitro cytotoxicity against SKMEL-2 human melanoma cancer; assay type: functional; settings: read-out: ED50 (the source's name); procedure, shortened: as §1
Compound,EC50 (MCF7),EC50 (KB [1]),EC50 (A549),EC50 (HCT-8),GI50 (SK-MEL-5),GI50 (HL-60 [6]),GI50 (MDA-MB-435),GI50 (NCI-H23),GI50 (SW-620),GI50 (OVCAR-3),GI50 (MDA-N),GI50 (RXF 393),EC50 (CAKI-1),IC50 (Tubulin [8]),GI50 (U-251),GI50 (PC-3),further results
Cc1ccc2c(O)cc(-c3ccc(Br)s3)nc2n1,> 800 nM,800 nM,> 3100 nM,> 800 nM,–,–,–,–,–,–,–,–,–,–,–,–,EC50 (KB [2]): 500 nM; EC50 (SK-MEL-2 [3]): > 10000 nM; IC50 (Tubulin [4]): 1500 nM; inhibition (Tubulin (Bos taurus) [5]): 19%
Cc1ccc2c(O)cc(-c3csc4ccccc34)nc2n1,–,–,–,–,< 10 nM,< 10 nM,< 10 nM,21.9 nM,< 10 nM,< 10 nM,< 10 nM,< 10 nM,–,–,–,–,IC50 (Tubulin [4]): 370 nM; inhibition (Tubulin (Bos taurus) [5]): 65%
Cc1ccnc2nc(-c3csc4ccccc34)cc(O)c12,250 nM,40 nM,200 nM,–,–,–,–,–,–,–,–,–,> 250 nM,–,–,–,inhibition (Tubulin (Bos taurus) [7]): 22%; IC50 (Tubulin [4]): 1200 nM
Cc1ccc2c(O)cc(-c3sc(-c4ccccc4)cc3C)nc2n1,–,–,–,–,3390 nM,5500 nM,3550 nM,6030 nM,10000 nM,21400 nM,3890 nM,36300 nM,–,14000 nM,–,–,–
Cc1cc(C)c2c(O)cc(-c3csc4ccccc34)nc2n1,500 nM,120 nM,300 nM,–,–,–,–,–,–,–,–,–,> 500 nM,–,–,–,inhibition (Tubulin (Bos taurus) [7]): 26%; IC50 (Tubulin [4]): 780 nM
Cc1ccc2c(O)cc(-c3cccs3)nc2n1,> 1600 nM,6300 nM,> 6300 nM,–,6030 nM,2690 nM,2000 nM,4370 nM,2950 nM,30900 nM,1860 nM,11200 nM,–,6000 nM,17000 nM,9330 nM,EC50 (KB [9]): 9500 nM
Cc1ccc2c(O)cc(-c3ccc(Cl)s3)nc2n1,–,–,–,–,380 nM,204 nM,380 nM,1000 nM,–,2040 nM,186 nM,2040 nM,–,1700 nM,1200 nM,1580 nM,–
Cc1ccc2c(O)cc(-c3cc(C)sc3C)nc2n1,–,–,–,–,661 nM,1550 nM,372 nM,1230 nM,1410 nM,2820 nM,631 nM,1910 nM,–,4800 nM,3470 nM,2240 nM,–
Cc1cnc2nc(-c3sccc3C)cc(O)c2c1,1100 nM,1300 nM,2500 nM,1000 nM,2040 nM,–,324 nM,–,4170 nM,3800 nM,676 nM,4470 nM,> 5000 nM,3800 nM,9120 nM,5370 nM,EC50 (KB [2]): 1900 nM
Cc1ccc2c(O)cc(-c3cc4ccccc4s3)nc2n1,–,–,–,–,> 100000 nM,> 100000 nM,> 100000 nM,> 100000 nM,> 100000 nM,> 100000 nM,> 100000 nM,51300 nM,–,> 40000 nM,> 100000 nM,> 100000 nM,–
Cc1ccc2c(O)cc(-c3sc4ccccc4c3C)nc2n1,–,–,–,–,14800 nM,18600 nM,4790 nM,19500 nM,20000 nM,19500 nM,17000 nM,17000 nM,–,13000 nM,38900 nM,33100 nM,–
Cc1ccc2c(O)cc(-c3sccc3C)nc2n1,–,–,–,–,178 nM,174 nM,107 nM,145 nM,145 nM,661 nM,77.6 nM,631 nM,–,2800 nM,468 nM,245 nM,–
Cc1ccc2c(O)cc(-c3ccsc3)nc2n1,> 3100 nM,6300 nM,> 6300 nM,> 3100 nM,2570 nM,–,490 nM,1860 nM,1000 nM,5130 nM,363 nM,3240 nM,–,7000 nM,3890 nM,3090 nM,GI50 (HL-60 [10]): 2190 nM
Cc1ccc2c(O)cc(-c3ccc(C)s3)nc2n1,–,–,–,–,204 nM,77.6 nM,23.4 nM,138 nM,47.9 nM,257 nM,22.9 nM,195 nM,–,1700 nM,324 nM,204 nM,–
Cc1cnc2nc(-c3ccc(C)s3)cc(O)c2c1,1100 nM,1100 nM,1300 nM,900 nM,–,–,–,–,–,–,–,–,1250 nM,2700 nM,–,–,EC50 (KB [2]): 1100 nM; EC50 (SK-MEL-2 [11]): > 2500 nM
Cc1ccc2c(O)cc(-c3cccnc3)nc2n1,1200 nM,3000 nM,4600 nM,2100 nM,–,–,–,–,–,–,–,–,5000 nM,7700 nM,–,–,EC50 (SK-MEL-2 [11]): > 10000 nM; EC50 (KB [9]): 2500 nM
Cc1ccc2c(O)cc(-c3ccco3)nc2n1,> 20000 nM,> 10000 nM,> 10000 nM,> 10000 nM,–,–,–,–,–,–,–,–,> 10000 nM,14000 nM,–,–,EC50 (SK-MEL-2 [3]): > 10000 nM
Cc1cnc2nc(-c3csc4ccccc34)cc(O)c2c1,125 nM,27 nM,56 nM,57 nM,–,–,–,–,–,–,–,–,134 nM,–,–,–,EC50 (SK-MEL-2 [3]): 135 nM; inhibition (Tubulin (Bos taurus) [7]): 26%; IC50 (Tubulin [4]): 910 nM
